Screens from PubChem BioAssay.
Apaf1 inhib – inhibitors of human Apaf-1 apoptosome; O14727; reconstituted apoptosome caspase-3 activity, DEVD-Rh110 fluorescence; inhibition, % at 20 µM; actives 0.71% (n = 330,000); active means inhibition of at least 40% at 20 µM;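 further: plate controls were DMSO wells for no effect and DEVD-CHO caspase inhibitor wells for full effect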
Target sequence (O14727 whole entry, looked up): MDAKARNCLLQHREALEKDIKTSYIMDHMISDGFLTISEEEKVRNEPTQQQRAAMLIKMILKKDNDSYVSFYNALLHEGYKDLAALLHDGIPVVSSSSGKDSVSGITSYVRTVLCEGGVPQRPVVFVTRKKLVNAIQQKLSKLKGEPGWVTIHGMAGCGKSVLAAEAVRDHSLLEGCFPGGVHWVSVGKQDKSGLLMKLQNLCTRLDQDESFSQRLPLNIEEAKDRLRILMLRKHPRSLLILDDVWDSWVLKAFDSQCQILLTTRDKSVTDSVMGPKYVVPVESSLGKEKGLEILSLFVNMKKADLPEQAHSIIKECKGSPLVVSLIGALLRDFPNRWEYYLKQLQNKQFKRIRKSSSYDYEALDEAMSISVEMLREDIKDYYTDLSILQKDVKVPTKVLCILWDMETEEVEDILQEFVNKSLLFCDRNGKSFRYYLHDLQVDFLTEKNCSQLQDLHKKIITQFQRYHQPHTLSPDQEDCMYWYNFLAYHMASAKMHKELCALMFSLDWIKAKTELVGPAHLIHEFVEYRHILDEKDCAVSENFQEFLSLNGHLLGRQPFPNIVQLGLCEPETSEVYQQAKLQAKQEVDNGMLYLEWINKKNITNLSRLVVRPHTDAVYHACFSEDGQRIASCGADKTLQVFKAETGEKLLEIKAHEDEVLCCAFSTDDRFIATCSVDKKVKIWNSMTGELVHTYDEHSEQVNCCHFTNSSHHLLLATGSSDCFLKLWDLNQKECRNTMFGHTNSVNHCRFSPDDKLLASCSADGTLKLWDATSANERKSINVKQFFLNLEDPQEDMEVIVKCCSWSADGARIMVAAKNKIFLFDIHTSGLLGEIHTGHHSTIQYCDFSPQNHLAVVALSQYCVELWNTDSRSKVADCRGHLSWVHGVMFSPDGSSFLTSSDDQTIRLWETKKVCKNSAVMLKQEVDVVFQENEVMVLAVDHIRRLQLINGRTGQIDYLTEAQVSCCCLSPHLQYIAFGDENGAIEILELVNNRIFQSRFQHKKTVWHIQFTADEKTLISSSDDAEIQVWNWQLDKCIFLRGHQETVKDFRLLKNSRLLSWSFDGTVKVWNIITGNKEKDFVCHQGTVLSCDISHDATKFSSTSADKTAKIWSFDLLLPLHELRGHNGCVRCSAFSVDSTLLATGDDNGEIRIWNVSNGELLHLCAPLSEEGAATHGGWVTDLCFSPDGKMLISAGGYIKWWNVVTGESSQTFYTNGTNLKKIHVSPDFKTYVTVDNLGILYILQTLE
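System: Apoptosome proteins | Medium: Hepes pH 7.5 with detergent and BSA | Also added: Cytochrome c trigger plus (Z-DEVD)2-Rh110 caspase-3 substrate | Incubation: 30 min compound preincubation, 50 min activation, room temperature | Detection: Rhodamine 110 fluorescence at Ex 480/Em 540 nm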
PREPL inhibitor – human PREPL enzyme inhibition. recombinant PREPL, fluorescence polarization activity-based probe. AID 2751. Q4J6C6. inhibition, % at 5.96 µM. actives 0.68% (n = 320,000); in the data active means inhibition above about 43%;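 further: 0% = enzyme with DMSO and 100% = wells lacking enzyme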
PAFAH1B3 inh – inhibitors of human PAFAH1B3. Q15102. recombinant PAFAH1B3, FP-rhodamine probe, fluorescence polarization. inhibition, % at 3.39 µM. actives 0.28% (n = 340,000). AID 492972;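 active means inhibition above the screen-wide average of all tested compounds plus 3 SD, cut at about 25% in these data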;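 further: 0% = enzyme with DMSO only and 100% = wells lacking PAFAH1B3 protein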
PAFAH2 inh – PAFAH2 (human) inhibition. recombinant PAFAH2, FP-rhodamine activity probe, fluorescence polarization. Q99487. AID 492956. inhibition, % at 3.39 µM. actives 0.99% (n = 340,000);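 active means inhibition above the mean over all tested compounds plus 3 SD, cut at about 30% in these data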;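 further: inhibitors block probe labeling of enzyme so polarization drops; 0% = enzyme with DMSO and 100% = wells lacking PAFAH2 protein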
pPAFAH inh – pPAFAH (human) enzyme inhibition. Q13093. recombinant pPAFAH, FP-rhodamine probe fluorescence polarization. inhibition, % at 3.39 µM. actives 1.5% (n = 330,000). AID 463082;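 active means inhibition above the mean inhibition across the screen plus 3 SD, cut at about 25% in these data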;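 further: inhibitors block binding of the rhodamine activity-based probe so polarization drops; 0% = enzyme with DMSO and 100% = wells lacking pPAFAH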
PAFAH1B2 FP inh – blocks human PAF acetylhydrolase 1b catalytic subunit 2; inhibition, % at 3.39 µM; recombinant PAFAH1B2, FP-rhodamine activity probe, fluorescence polarization; actives 1.2% (n = 340,000);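 active means inhibition above the mean of all tested compounds plus 3 SD, cut at about 24% in these data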;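 further: 0% = enzyme with DMSO and 100% = wells lacking PAFAH1B2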
Starred values were filed as active, the others as inactive; . = no result given. This is a sample that favours compounds with a hit; in the whole collection about 3.5% have one here.

SMILES	Apaf1 inhib	PREPL inhibitor	PAFAH1B3 inh	PAFAH2 inh	pPAFAH inh	PAFAH1B2 FP inh
CCOC(=O)N1CCC2(CC1)C(C#N)=C(N)Oc1n[nH]c(CSc3ccc(C)cc3)c12	13	-34	3	2	6	27*
CCC(CO)Oc1cc(NC(=O)c2ccccc2F)c2ncn(C(C)C)c2c1 (centres undefined)	11	15	-2	3	-2	5
COc1ccc(/C=C/C(=O)NCCCc2ccccc2)cc1	6	-8	6	-1	3	-3
O=c1[nH]c(CSc2nc3ccccc3s2)nc2cc(Cl)ccc12	8	-11	.	.	-11	.
Cc1cccc(C)c1OCC(=O)N/N=C/C=C/c1ccco1	6	5	10	10	3	2
CC(=O)Nc1ccc(Br)c2ccccc12	-10	-4	8	7	-2	3
CN(Cc1cccs1)C(=O)Cc1csc(-c2ccccc2)n1	3	1	2	-2	8	-2
CC(OC(=O)C1CC1C)C(=O)Nc1ncc(Cl)cc1Cl (centres undefined)	4	-3	7	-2	2	1
CN1CC=C2C(C#N)=C(N)C(C#N)(C#N)[C@H](c3ccoc3)[C@H]2C1	25	34	20	28	32*	14
COc1ccc(C(=O)NCCc2cnc[nH]2)cc1OC	-4	-8	11	0	4	2
Oc1c(I)cc(Cl)c2cccnc12	17	2	16	-1	31*	11
COc1ccc(OC)c2sc(N(CCCN(C)C)C(=O)c3ccc(S(=O)(=O)N4CCc5ccccc5C4)cc3)nc12	55*	2	.	.	1	.
O=S(=O)(c1ccc2[nH]c3c(c2c1)CCCC3)N1CCCCC1	14	0	5	7	14	5
Cc1ccc(S(=O)(=O)N2CC(O)C[C@H]2C(=O)OCC(=O)Nc2ccc(N3CCCCC3)cc2)cc1C (some centres undefined)	22	17	3	9	25*	1
CCCOc1ccc(C(=O)ON=C2CCN(C)CC2)cc1	-5	7	-4	78*	26*	4
CC1=C(C(=O)OCCc2ccccc2)C(c2ccsc2)NC(=O)N1C (centres undefined)	6	9	-7	2	28*	68*
CC(C)OCc1ccc(C(=O)N2CCN(CC(=O)N3CCCC3)CC2)cc1	8	22	-2	-1	-4	3
Fc1ccc(-n2cc(-c3ccccc3)c3c(=S)nc[nH]c32)cc1	16	12	2	0	30*	1
N#CCCN(C(=O)COc1ccc(F)cc1Br)c1ccccc1F	8	-8	2	1	10	3
COc1ccc(/C=C\C(=O)CC(O)(c2ccccc2)C(F)(F)F)cc1 (centres undefined)	-3	-14	-1	7	-3	30*
COC(=O)C1N[C@@H]([C@@H](NC(=O)COc2ccccc2)C(=O)NCc2ccsc2)SC1(C)C (some centres undefined)	-1	6	16	10	0	4
O=C(NCc1ccccc1)C(=O)Nc1nc(C23CC4CC(CC(C4)C2)C3)cs1	-1	-4	7	-1	3	12
Cc1ccc(Nc2nc(-c3ccccc3)c(CC(=O)O)s2)cc1	12	58*	3	6	2	6
COCCOC(=O)c1c(C)nc(SCC(=O)Nc2ccc(OC)cc2)c(C#N)c1-c1ccco1	1	-4	5	1	27*	-3
COc1ccc(CNCC(O)(c2ccc(Cl)cc2)c2ccc(Cl)cc2)cc1OC	42*	14	9	-14	-1	2
SMILES	Apaf1 inhib	PREPL inhibitor	PAFAH1B3 inh	PAFAH2 inh	pPAFAH inh	PAFAH1B2 FP inh
COc1ccc(C2(CNC(=O)CCC(=O)O)CCCC2)cc1	-8	0	4	-4	7	9
O=C(NCCc1ccc(Cl)cc1)c1ccc2ccccc2n1	26	-25	2	8	8	25*
Cc1ccc(NC(=O)COC(=O)c2ccc([N+](=O)[O-])s2)c(C)c1	6	10	28*	39*	11	16
O=C(NCc1nnc(SCC(=O)N2CCCC2)o1)c1cccc(C(F)(F)F)c1	-1	-7	2	-2	-1	-5
O=C(CC1SC(=O)N(c2ccccc2)C1=O)Nc1cccc2ccccc12 (centres undefined)	-18	-3	2	2	25*	-1
CCc1c(O)nc(SCC(=O)c2ccccc2)n(-c2ccccc2)c1=O	-8	3	9	14	26*	1
c1ccc(-c2nn3c(Cn4cnc5ccccc54)nnc3s2)cc1	-7	-6	4	7	0	3
CCC/C(=C1/c2ccccc2C(=O)N1c1ccccc1)c1ccc2c(c1)OCCO2	14	5	-4	-4	16	3
CC(C)CNC(=O)COC(=O)c1cc(Cl)cc(Cl)c1N	6	19	8	3	-2	4
O=C(COC(=O)c1cc(-c2ccco2)nc2ccccc12)NCc1ccc2c(c1)OCO2	26	13	6	2	26*	0
Cc1scc(C(=O)N2CCN(c3ccc(Cl)cc3)CC2)c1C	15	27	2	-1	10	2
Cc1ccc(O)c(NC(=S)NC(=O)/C=C/c2ccccc2)c1	2	-1	2	3	-2	-4
O=C1NC(=Nc2ccccc2Cl)S/C1=C\c1cccc([N+](=O)[O-])c1O	13	3	22	50*	34*	14
Cc1ccc(C)c(S(=O)(=O)/N=C(/Nc2ccccc2)c2ccccc2)c1	18	1	12	8	4	6
NC(=O)C1CC(=O)N(c2ccc(OCc3ccc(Cl)cc3)cc2)C1 (centres undefined)	10	31	4	-6	9	28*
Cc1ccccc1-n1c(C)cc(/C=C(\C#N)C(=O)NCC2CCCO2)c1C (centres undefined)	12	1	-1	0	26*	1
CC1=CC(=O)c2c(O)ccc(O)c2C1=O	.	35	.	.	70*	.
CC1(C)CC(NC(=O)c2cc(COc3cccc(C(F)(F)F)c3)on2)CCO1 (centres undefined)	7	5	4	11	5	4
O=C(COC(=O)C1CC2C=CC1C2)Nc1ccccc1F (centres undefined)	1	-2	3	34*	24	-1
CC(=O)c1nn(-c2cccc(Br)c2)cc1C(=O)c1ccccc1	-6	-14	10	2	7	-3
Cc1ccc(OCc2nnc(NC(=O)c3ccco3)s2)cc1	14	2	5	2	-3	25*
COc1ccccc1NC(=O)CN(c1ccc(C23CC4CC(CC(C4)C2)C3)cc1)S(C)(=O)=O	7	-2	0	-7	3	-1
